Results from ChEMBL document CHEMBL4765343, “Design and synthesis of novel SCM-198 analogs as cardioprotective agents: Structure-activity relationship studies and biological evaluations” (Eur J Med Chem, 2020).
The source made the active and inactive calls. No cut-off for these calls is given here.

Key:
Mus musculus [1] = assay: (§1) Cardioprotective activity in C57BL/6J mouse model of LAD coronary artery ligation-induced acute myocardial infarction assessed as reduction in myocardial infarct size at 10 mg/kg, ip pretreated for 7 consecutive days followed by LAD coronary artery ligation after compound treatment for another 3 days by TTC staining based assay; assay type: functional, organism-based; details: time 10.0 day
In short: (§2)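 Male/female not stated; 8-week C57BL/6J mice given daily ip doses in saline vehicle for 7 d, then permanent LAD ligation, with dosing continued 3 more days to sacrifice. Under isoflurane, hearts perfused with saline plus 40 mM KCl, cut into 4-5 transverse slices, stained with 1% TTC pH 7.4 at 37 °C for 20 min, formalin-fixed; infarct area by planimetry as % of LV area; N = 6-7 per group.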

[2] = Oral bioavailability in Sprague-Dawley rat measured upto 24 hrs by LC-MS/MS analysis; assay type: ADME, organism-based; details: in vivo
H9c2 [3] = assay: Cytoprotective activity against H2O2-induced injury in rat H9c2 cells assessed as reduction in LDH release at 10 uM preincubated for 4 hrs followed by H2O2 stimulation for 1 hr by LDH assay; assay type: functional, cell-based; details: time 5.0 hrs
In short: (§3)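 Cells at 5 × 10^4 per well in triplicate, 18 h, then 4 h compound and 1 h H2O2. Model wells had H2O2 without compound; controls had DMSO. 50 μL medium mixed with 2X LDH assay buffer, kept in the dark at 22-25 °C for 10-30 min, read at 490-520 nm. Activity blank-subtracted, normalised to BCA protein of the lysed cells, and expressed relative to model wells.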

H9c2 [4] = assay: Antiapoptotic activity in rat H9c2 cells assessed as reduction in H2O2-induced mitochondrial membrane potential loss at 10 uM preincubated for 4 hrs followed by H2O2 stimulation for 1 hr by JC1 staining based fluorescence microscopic analysis; assay type: functional, cell-based; details: time 5.0 hrs
In short: (§4)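 Pretreatment 4 h before 400 nM H2O2. Cells washed in cold PBS pH 7.4 and loaded with 0.5 μg/mL JC-1 for 40 min at 37 °C, washed, then viewed at once by fluorescence microscopy. Monomer read at ex 490/em 535 nm, aggregate at ex 525/em 600 nm. Ratio taken from three independent fields per group, mean ± SD.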

Mus musculus [5] = assay: as §1, with “apoptosis of cardiomyocytes” for “myocardial infarct size”, “TUNEL” for “TTC”; assay type: functional, organism-based; details: time 10.0 day
In short: (§5)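 C57BL/6J mice, 8 weeks old, given compound i.p. in saline vehicle daily for 7 days, then permanent LAD ligation with body temperature held at 37 °C. Dosing continued 3 more days until sacrifice. Sections treated with proteinase K, then TdT reaction 30 min at 37 °C and DAPI counterstain. TUNEL-positive nuclei in border area counted as % of DAPI nuclei, N = 4 per group.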

H9c2 [6] = assay: Antioxidant activity in rat H9c2 cells assessed as protection against H2O2-induced hypoxic injury by measuring cell viability preincubated for 4 hrs followed by H2O2 stimulation for 1 hr by MTT assay relative to control; assay type: functional; details: time 5 hrs, read-out: ED50 (the source's name)
In short: (§6)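 ED50 taken from log dose against % viability. Viability also reported at the EC50 concentration. Means ± SEM from three independent experiments.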

H9c2 [7] = assay: Anti-oxidative effect in rat H9c2 cells assessed as reduction in H2O2-induced MnSOD activity at 10 uM preincubated for 4 hrs followed by H2O2 stimulation for 1 hr by WST-8 assay; assay type: functional, cell-based; details: time 5.0 hrs
In short: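 H9c2 cells (ATCC) grown in high-glucose DMEM with 10% FBS at 37 °C, 5% CO2, used at 80-90% confluence and serum-starved 12 h. Compound given 4 h, then medium replaced by DMEM with 500 nM H2O2 for 1 h. Lysate spun 15,000g for 15 min. Cu/Zn SOD blocked with 1 mmol/L KCN, MnSOD read by WST-8 kit, expressed as U/mg protein.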

[8] = Half life in po dosed Sprague-Dawley rat measured upto 24 hrs by LC-MS/MS analysis; assay type: ADME, organism-based; details: in vivo
H9c2 [9] = assay: Antiapoptotic activity in rat H9c2 cells assessed as restoration of H2O2-induced bcl-2 downregulation at 10 uM preincubated for 4 hrs followed by H2O2 stimulation for 1 hr by Western blotting analysis; assay type: functional, cell-based; details: time 5.0 hrs
In short: (§7)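 Serum-starved (12 h) H9c2 cells were pretreated 4 h, then exposed to 500 nM H2O2 in DMEM for 1 h. Lysis on ice with protease/phosphatase inhibitors, then 13,000 g at 4 °C for 15 min. 20 μg protein run on 8-12% SDS-PAGE and blotted to PVDF. Probed overnight at 4 °C for caspase-3, pro-caspase-3, Bcl-2 and GAPDH, with chemiluminescent detection.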

H9c2 [10] = assay: Antioxidant activity in rat H9c2 cells assessed as protection against H2O2-induced hypoxic injury by measuring cell viability at 1 uM preincubated for 4 hrs followed by H2O2 stimulation for 1 hr by MTT assay relative to control; assay type: functional
In short: (§8)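 H9c2 cells at 1 × 10^5 cells/mL, 100 μL per well in triplicate, left 18 h. Compound diluted in DMSO; DMSO alone as negative control. 4 h pretreatment, then 400 nM H2O2 for 1 h. Medium removed and MTT added for 2-4 h, formazan dissolved in DMSO, absorbance at 570 nm. Medium-only wells gave the blank.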

H9c2 [11] = assay: Antiapoptotic activity in rat H9c2 cells assessed as reduction in H2O2-induced caspase-3 activation at 10 uM preincubated for 4 hrs followed by H2O2 stimulation for 1 hr by Western blotting analysis; assay type: functional, cell-based; details: time 5.0 hrs; in short: as §7
H9c2 [12] = assay: Antioxidant activity in rat H9c2 cells assessed as protection against H2O2-induced hypoxic injury by measuring cell viability at ED50 concentration preincubated for 4 hrs followed by H2O2 stimulation for 1 hr by MTT assay relative to control; assay type: functional; details: time 5 hrs; in short: as §6
H9c2 [13] = assay: Antioxidant activity in rat H9c2 cells assessed as protection against H2O2-induced hypoxic injury by measuring cell viability at 10 uM preincubated for 4 hrs followed by H2O2 stimulation for 1 hr by MTT assay relative to control; assay type: functional; in short: as §8
Mus musculus [14] = assay: as §1, with “cardiomyocytes damage” for “myocardial infarct size”, “5” for “10”, “hematoxylin and eosin” for “TTC”; assay type: functional, organism-based; details: time 10.0 day
In short: (§9)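 Eight-week C57BL/6J mice received 5 mg/kg/day i.p. (saline vehicle) for 7 days before permanent LAD ligation, then 3 further days. Paraffin heart sections deparaffinised, stained with hematoxylin 10 min, differentiated in 0.1% HCl, counterstained with eosin 3-5 min, then examined by light microscopy.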

H9c2 [15] = assay: Antiapoptotic activity in rat H9c2 cells assessed as restoration of H2O2-induced bcl-2 downregulation at 1 uM preincubated for 4 hrs followed by H2O2 stimulation for 1 hr by Western blotting analysis; assay type: functional, cell-based; details: time 5.0 hrs; in short: as §7
Mus musculus [16] = assay: as §1, with “apoptosis of cardiomyocytes” for “myocardial infarct size”, “5” for “10”, “TUNEL” for “TTC”; assay type: functional, organism-based; details: time 10.0 day; in short: as §5
Mus musculus [17] = assay: as §1, with “5” for “10”; assay type: functional, organism-based; details: time 10.0 day; in short: as §2
[18] = Cmax in Sprague-Dawley rat at 10 mg/kg, po measured upto 24 hrs by LC-MS/MS analysis; assay type: ADME, organism-based; parameters: route oral, dose 10 mg/kg, time <=24; details: in vivo
[19] = Toxicity in C57BL/6J mouse assessed as loss of body weight at 5 mg/kg, ip administered for 7 consecutive days; assay type: organism-based; details: in vivo, 168 h, time 7 day
[20] = Half life in Sprague-Dawley rat at 10 mg/kg, po measured upto 24 hrs by LC-MS/MS analysis; assay type: ADME, organism-based; details: in vivo
[21] = AUClast in Sprague-Dawley rat at 1 mg/kg, iv measured upto 24 hrs by LC-MS/MS analysis; assay type: ADME, organism-based; parameters: route intravenous, dose 1 mg/kg, time <=24; details: in vivo
In short: (§10)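 Male Sprague-Dawley rats, fasted, N = 3, given a single 1 mg/kg intravenous dose. Plasma separated by centrifugation and drug quantified by LC-MS/MS. Values reported as mean ± SD.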

[22] = Apparent volume of distribution during terminal phase in Sprague-Dawley rat at 10 mg/kg, po measured upto 24 hrs by LC-MS/MS analysis; assay type: ADME, organism-based; details: in vivo, read-out: Vz/F
[23] = Apparent volume of distribution during terminal phase in Sprague-Dawley rat at 1 mg/kg, iv measured upto 24 hrs by LC-MS/MS analysis; assay type: ADME, organism-based; details: in vivo
[24] = Oral bioavailability in Sprague-Dawley rat at 10 mg/kg measured upto 24 hrs by LC-MS/MS analysis; assay type: ADME, organism-based; details: in vivo
[25] = AUCinfinity in Sprague-Dawley rat at 1 mg/kg, iv measured upto 24 hrs by LC-MS/MS analysis; assay type: ADME, organism-based; parameters: route intravenous, dose 1 mg/kg, time <=24; details: in vivo; in short: as §10
H9c2 [26] = assay: Antiapoptotic activity in rat H9c2 cells assessed as reduction in H2O2-induced mitochondrial membrane potential loss at 1 uM preincubated for 4 hrs followed by H2O2 stimulation for 1 hr by JC1 staining based fluorescence microscopic analysis; assay type: functional, cell-based; details: time 5.0 hrs; in short: as §4
H9c2 [27] = assay: Cytoprotective activity against H2O2-induced injury in rat H9c2 cells assessed as reduction in LDH release at 1 uM preincubated for 4 hrs followed by H2O2 stimulation for 1 hr by LDH assay; assay type: functional, cell-based; details: time 5.0 hrs; in short: as §3
[28] = AUCinfinity in Sprague-Dawley rat at 10 mg/kg, po measured upto 24 hrs by LC-MS/MS analysis; assay type: ADME, organism-based; parameters: route oral, dose 10 mg/kg, time <=24; details: in vivo
In short: (§11)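 A single 10 mg/kg oral (i.g.) dose was given to male Sprague-Dawley rats, N = 3. Plasma was harvested by centrifugation and measured by LC-MS/MS. Values reported as mean ± SD.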

[29] = Cmax in Sprague-Dawley rat at 1 mg/kg, iv measured upto 24 hrs by LC-MS/MS analysis; assay type: ADME, organism-based; parameters: route intravenous, dose 1 mg/kg, time <=24; details: in vivo
[30] = Half life in Sprague-Dawley rat at 1 mg/kg, iv measured upto 24 hrs by LC-MS/MS analysis; assay type: ADME, organism-based; details: in vivo
H9c2 [31] = assay: Antiapoptotic activity in rat H9c2 cells assessed as reduction in H2O2-induced caspase-3 activation at 1 uM preincubated for 4 hrs followed by H2O2 stimulation for 1 hr by Western blotting analysis; assay type: functional, cell-based; details: time 5.0 hrs; in short: as §7
Mus musculus [32] = assay: as §1, with “epimyocardium damage” for “myocardial infarct size”, “5” for “10”, “hematoxylin and eosin” for “TTC”; assay type: functional, organism-based; details: time 10.0 day; in short: as §9
[33] = Apparent clearance in Sprague-Dawley rat at 10 mg/kg, po measured upto 24 hrs by LC-MS/MS analysis; assay type: ADME, organism-based; details: in vivo
[34] = AUClast in Sprague-Dawley rat at 10 mg/kg, po measured upto 24 hrs by LC-MS/MS analysis; assay type: ADME, organism-based; parameters: route oral, dose 10 mg/kg, time <=24; details: in vivo; in short: as §11
[35] = Toxicity in C57BL/6J mouse assessed as diarrhea at 5 mg/kg, ip administered for 7 consecutive days; assay type: organism-based; details: in vivo, 168 h, time 7 day

COc1cc(C(=O)OCCCCNC(=N)N)cc(OC)c1O [LEONURINE]
Activity (Mus musculus [1]): Active | bioavailability [2]: 1.78% | Activity (H9c2 [3]): inactive | Activity (H9c2 [4]): Active | Activity (Mus musculus [5]): Active | EC50 (H9c2 [6]): 192 nM | Activity (H9c2 [7]): Active | half-life [8]: > 2 h | Activity (H9c2 [9]): Active | Activity (H9c2 [10]): 52.4% | Activity (H9c2 [11]): Active | Activity (H9c2 [12]): 55.1% | Activity (H9c2 [13]): 62.7%

COc1cccc(C(=O)OCCCCNC(=N)N)c1OC
Activity (Mus musculus [14]): Active | Activity (H9c2 [15]): Active | Activity (Mus musculus [16]): Active | Activity (Mus musculus [17]): Active | Cmax [18]: 621 ng/mL | Activity [19]: Non-Toxic | EC50 (H9c2 [6]): 142 nM | Activity (H9c2 [7]): Active | half-life [20]: 4.87 h | AUC(0-t) at 24 h [21]: 882 ng·h/mL | Vd/F [22]: 43.7 L/kg | Vz/F [23]: 3.766 L/kg | bioavailability [24]: 18.5% | AUC(0-inf) [25]: 895 ng·h/mL | Activity (H9c2 [26]): Active | Activity (H9c2 [27]): Active | AUC(0-inf) [28]: 1680 ng·h/mL | Activity (H9c2 [10]): 69.3% | Cmax [29]: 764 ng/mL | half-life [30]: 1.63 h | Activity (H9c2 [31]): Active | Activity (H9c2 [12]): 62.8% | Activity (Mus musculus [32]): Active | Activity (H9c2 [13]): 65.3% | CL/F [33]: 92.9 mL/min/kg | AUC(0-t) at 24 h [34]: 1630 ng·h/mL | Activity [35]: Non-Toxic
